Several values for one entry are separate records, joined by “and”; a condition that tells them apart may be missing. Equal values may be shown once.
System: Fibroblast
Assay: Multiplex assay against human fibroblast
Format: toxicity, cell-based
Details: number of replicates 2
Method in brief: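 With compound added, live cells were imaged on a CQ1 microscope at 37°C and 5% CO2; staining with Hoechst33342, BioTracker Green Microtubule Cytoskeleton Dye, MitoTracker Red and Annexin V Alexa Fluor 680 had been done at seeding. The CellPathfinder machine-learning gating scheme split cells into Hoechst high-intensity objects or normal cells, normal cells into healthy, pyknosed or fragmented nuclei, and pyknosed cells into mitotic or apoptotic. The tubulin, mitochondrial-mass and membrane-permeability phenotypes are per cents of healthy-nucleus cells.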

[1] = 12 h, 1 µM, compound concentration 1 uM
[2] = 12 h, 10 µM, compound concentration 10 uM
[3] = 24 h, 1 µM, compound concentration 1 uM
[4] = 24 h, 10 µM, compound concentration 10 uM
[5] = 48 h, 1 µM, compound concentration 1 uM
[6] = 48 h, 10 µM, compound concentration 10 uM

## CC1=C(C)C(=O)C(C(CCCCCC(=O)O)c2ccccc2)=C(C)C1=O (configuration not stated) [SERATRODAST]
[1]
  Population Apoptotic (%): 50% and 60%
  Population Fragmented Nuclei (%): 6% and 11%
  Population Healthy Nuclei (%): 57% and 79%
  Population Hoechst High Intensity Objects (%): 0%
  Population Membrane Permeable-Phenotype (%): 5% and 2%
  Population Mitochondria Different-Phenotype (%): 0% and 2%
  Population Mitotic Cells (%): 50% and 40%
  Population Normal (%): 99% and 100%
  Population Tubulin-Different-Phenotype (%): 5% and 3%
  Total Cell Count: 128 and 228
[2]
  Population Apoptotic (%): 35% and 25%
  Population Fragmented Nuclei (%): 12% and 18%
  Population Healthy Nuclei (%): 79% and 75%
  Population Hoechst High Intensity Objects (%): 0%
  Population Membrane Permeable-Phenotype (%): 6% and 5%
  Population Mitochondria Different-Phenotype (%): 1%
  Population Mitotic Cells (%): 64% and 75%
  Population Normal (%): 100%
  Population Pyknosed Nuclei (%): 8% and 6%
  Population Tubulin-Different-Phenotype (%): 15% and 8%
  Total Cell Count: 167 and 192
[3]
  Population Apoptotic (%): 67% and 52%
  Population Fragmented Nuclei (%): 3% and 13%
  Population Healthy Nuclei (%): 64% and 76%
  Population Hoechst High Intensity Objects (%): 0%
  Population Membrane Permeable-Phenotype (%): 7% and 2%
  Population Mitochondria Different-Phenotype (%): 1% and 0%
  Population Mitotic Cells (%): 32% and 47%
  Population Normal (%): 99% and 100%
  Population Tubulin-Different-Phenotype (%): 9% and 1%
  Total Cell Count: 128 and 230
[4]
  Population Fragmented Nuclei (%): 11% and 14%
  Population Healthy Nuclei (%): 81%
  Population Hoechst High Intensity Objects (%): 0%
  Population Membrane Permeable-Phenotype (%): 3%
  Population Mitochondria Different-Phenotype (%): 0% and 1%
  Population Mitotic Cells (%): 36% and 85%
  Population Normal (%): 100%
  Population Pyknosed Nuclei (%): 6% and 3%
  Population Tubulin-Different-Phenotype (%): 8% and 9%
  Total Cell Count: 171 and 193
[5]
  Population Apoptotic (%): 79% and 52%
  Population Fragmented Nuclei (%): 9% and 16%
  Population Healthy Nuclei (%): 65% and 75%
  Population Hoechst High Intensity Objects (%): 0%
  Population Membrane Permeable-Phenotype (%): 3% and 1%
  Population Mitochondria Different-Phenotype (%): 0%
  Population Mitotic Cells (%): 20% and 47%
  Population Normal (%): 99% and 100%
  Population Tubulin-Different-Phenotype (%): 3% and 2%
  Total Cell Count: 133 and 248
[6]
  Population Apoptotic (%): 40% and 36%
  Population Fragmented Nuclei (%): 15% and 21%
  Population Healthy Nuclei (%): 81% and 73%
  Population Hoechst High Intensity Objects (%): 0%
  Population Membrane Permeable-Phenotype (%): 2% and 1%
  Population Mitochondria Different-Phenotype (%): 0%
  Population Mitotic Cells (%): 60% and 63%
  Population Normal (%): 100%
  Population Pyknosed Nuclei (%): 2% and 5%
  Population Tubulin-Different-Phenotype (%): 6% and 5%
  Total Cell Count: 171 and 213

Source: ChEMBL document CHEMBL5303300, “EUbOPEN Chemogenomics Library - Multiplex” (2023)
